Source: paper PMC3909687 (Biochimica et biophysica acta, 2012)

molecular target: T1, CC1736 (Caulobacter vibrioides, UniProt Q9A7I7); assay: spin-column desalting separation, lipid extraction, HPLC-UV; format: binding
T1 sequence (Q9A7I7 1-148): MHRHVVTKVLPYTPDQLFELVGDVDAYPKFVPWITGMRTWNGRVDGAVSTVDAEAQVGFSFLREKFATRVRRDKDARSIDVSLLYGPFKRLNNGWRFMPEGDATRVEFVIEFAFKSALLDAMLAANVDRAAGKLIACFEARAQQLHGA
Method in brief: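 Protein (2-3 nmol; cytochrome c 8-10 nmol as control) incubated with ligand (0.005–0.27 mM) in 20 mM MES pH 6.4, 100 mM NaCl, 5.0 mM CaCl2, 0.1 mM dodecyl maltoside, 1.0 mM TCEP, 2% ethanol, 45 min, 30 °C. Desalting spin column; protein by Lowry; eluate lipids by reversed-phase HPLC-UV.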

Kd [µM] | SMILES
140 ± 77 | COC1=CC(=O)C(C)=C(C/C=C(\C)CC/C=C(\C)CCC=C(C)C)C1=O [DMQ3]
18 ± 2 | COC1=C(OC)C(=O)C(C/C=C(\C)CCC=C(C)C)=C(C)C1=O [Q2]
35 ± 16 | COC1=C(OC)C(=O)C(C/C=C(\C)CC/C=C(\C)CCC=C(C)C)=C(C)C1=O [Q3]
